MT1-MMP act inh = MT1-MMP (human) activation inhibition. 360,000 compounds, 0.061% hits. P50281. HT1080 RFP-PRO-GFP cells, GFP/RFP ratio fluorescence, overnight; percent of plate control window, DMSO zero. GFP/RFP ratio change, % at 20 µM;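 active means GFP/RFP ratio change of at least 30% with cell ATP level not reduced by more than half and red fluorescence within 50% of control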
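Assay system: HT1080 cells carrying an RFP-PRO-GFP reporter | Dosing: Single dose of 20 µM compound, 1% DMSO final | Incubation: Cells overnight before dosing, compound overnight, 37 °C, 5% CO2 | Evaluation: GFP/RFP fluorescence ratio | Control set: DMSO and RFP-L50D-GFP cell wells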
ATG4B inhibitor = inhibitors of human ATG4B cysteine protease; Q9Y4P1; ATG4B cleavage of LC3-PLA2, NBD-HPC fluorescence, 1 h; inhibition, % at 8.33 µM; 340,000 compounds, 0.51% hits; AID 504462; in the data active means inhibition above about 40%
Target sequence (Q9Y4P1 whole entry, looked up): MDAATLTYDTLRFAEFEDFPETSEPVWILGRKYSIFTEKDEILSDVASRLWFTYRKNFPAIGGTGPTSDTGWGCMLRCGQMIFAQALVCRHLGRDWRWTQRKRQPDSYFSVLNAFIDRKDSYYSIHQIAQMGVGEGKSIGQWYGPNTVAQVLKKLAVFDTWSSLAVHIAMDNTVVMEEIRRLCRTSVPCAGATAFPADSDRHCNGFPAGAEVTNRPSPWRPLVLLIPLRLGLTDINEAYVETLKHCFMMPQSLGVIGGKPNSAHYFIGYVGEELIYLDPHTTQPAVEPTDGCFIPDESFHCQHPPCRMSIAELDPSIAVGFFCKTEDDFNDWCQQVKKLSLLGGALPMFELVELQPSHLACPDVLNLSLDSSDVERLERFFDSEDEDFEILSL
MPTP inh = blocks calcium-induced mitochondrial swelling. isolated mouse mitochondria, Ca2+ swelling absorbance, 30 min. inhibition, % at 10 µM. 360,000 compounds, 1.4% hits;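 active means inhibition of 50% or more, scaled per plate between neutral and stimulator controls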;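 further: 0% = DMSO wells given calcium and 100% = 1 mM EGTA wells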
SKN-1 block = blocks SKN-1 activity in C. elegans | C. elegans VP596 Pgst-4::GFP/RFP ratio, acrylamide-induced, 24 h | inhibition, % at 21.8 µM | 360,000 compounds, 0.49% hits;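 active means interference check ratio from 0.5 to 1.5 plus GFP to RFP signal ratio inhibition reaching or exceeding a fixed threshold, cut at about 30% in these data, passing the limit was not always enough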
Active calls of the source: *; x = no result shown; ! = not confirmed by another sample. An excerpt weighted towards active compounds, which were near 2.3% of everything screened.

SMILES	MT1-MMP act inh	ATG4B inhibitor	MPTP inh	SKN-1 block
C/C(CC(=O)Nc1ccc(OCc2ccccc2)cc1)=N\NC(=O)C(=O)Nc1ccc(C)c(Cl)c1	3.3	-2.1	2.0	38.2*
CCCC(=O)N1CCC(Cc2ccccc2)CC1	0.8	1.9	0.3	3.9
N/C(=N\OC(=O)CSc1ccccc1)c1ccc([N+](=O)[O-])cc1	0.9	-5.8	-0.3	53.6*
Cc1ccc(-c2csc(-c3ccncc3)n2)cc1	0.2	-2.4	-0.1	41.5*
CCCCC(C(=O)NC1CCCC1)N(C(=O)c1snc(C(N)=O)c1N)c1ccc(F)cc1 (stereo not drawn)	0.4	-1.1	1.5	12.3
N#C/C(=C\c1ccc([N+](=O)[O-])o1)c1nc2ccccc2[nH]1	x	3.1	x	x
CCCOC(=O)c1cc(=O)[nH]c2ccccc12	6.7	-4.4	-1.2	36.8*
O=C(C=Cc1ccco1)c1ccc2ccccc2c1	-9.9	6.5	-1.0	62.9*
CNC(=S)N1CCC(c2nc3ccccc3s2)CC1	1.2	0.8	-0.8	-3.3
Cc1onc(-c2c(Cl)cccc2Cl)c1C(=O)OCC(=O)c1ccccc1	-1.1	0.6	-0.7	-3.6
O=C(Nc1nccs1)c1ccc(-c2ccccc2Cl)o1	5.0	-4.1	0.5	52.7*
N/C(=N\OC(=O)c1cccc(Cl)c1)c1cccnc1	-4.7	-5.3	-3.1	42.0*
CCOc1ccccc1NC(=O)C(CC(C)C)NC(=O)C1CCC(C)CC1 (stereo not drawn)	-4.2	0.5	1.8	41.3*
CCCCC1OC23CCCCC2C(C#N)(C#N)C1(C#N)C(=N)O3 (stereo not drawn)	-2.1	-9.0	-1.1	28.2
COC(=O)C1C2CC3c4[nH]c5cc(OC)ccc5c4CCN3CC2CC(OC(=O)CC(C)=O)C1OC (stereo not drawn)	-55.7	-1.1	-0.7	47.2*
Cc1cc(OCC(O)CN2CCN(C)CC2)ccc1C(C)C (stereo not drawn)	2.3	-7.1	-0.7	35.8*!
CC(=O)NC(c1ccc(F)c(F)c1)c1nc(-c2ccc(C)c(C)c2)cs1 (stereo not drawn)	1.3	x	0.3	-8.2
Cc1cc2cc(CNC(=O)c3cccc([N+](=O)[O-])c3)ccc2n1C	-1.0	-2.2	-0.7	47.0*
O=[N+]([O-])c1cc(CN2CCCC2)ccc1Sc1ccc(Cl)cc1	-2.4	-1.4	2.2	51.9*
Cc1noc(/C=C/c2ccco2)c1S(=O)(=O)N1CCC(C(=O)NC(C)c2ccccc2)CC1 (stereo not drawn)	-6.6	-2.1	0.4	-8.1
O=C(c1c(F)cccc1F)N1CCN(CCOc2ccccc2)CC1	1.6	-1.5	-0.9	9.8
Clc1ccc(CSc2ccc(-c3cccnc3)nn2)cc1	5.2	26.2	0.3	37.2*
CCCNC(=O)COC(=O)c1[nH]c(C)c(C(=O)OCC)c1C	1.8	2.6	1.7	35.4*
CC(=O)Nc1ccc(S(=O)(=O)NCc2ccc3c(c2)cc(C)n3C)cc1	47.0	-1.4	3.1	50.2*
c1ccc(CCNc2nnnn2-c2ccccc2)cc1	1.5	5.9	-9.5	36.9*
SMILES	MT1-MMP act inh	ATG4B inhibitor	MPTP inh	SKN-1 block
CC(C)(C)CC(=O)NC(=S)N1CCCCCC1	2.2	3.6	-1.2	81.2*
CSCC[C@H](NC(=O)Cc1c(C)c2cc3c(C)c(C)oc3cc2oc1=O)C(=O)N[C@@H](C(=O)O)c1ccccc1	4.7	x	-0.4	10.6
Cc1ccc(CNC(=O)c2ccc(N3CCCC3=O)cc2)cc1	1.5	-7.6	-1.9	-9.1
CC(=O)NCCc1cc2cc(C)c(C)cc2[nH]c1=O	5.0	-10.6	-0.4	32.0*
O=C(Nc1nccs1)c1ccc(-c2ccccc2[N+](=O)[O-])o1	0.9	-15.6	-0.1	36.1*
CC(C)N(CCCNC(=O)Cn1c(=O)c2cccn2c2ccc(F)cc21)Cc1ccccc1	-0.3	4.0	-0.9	34.2
Clc1ccc2oc(SCc3cccnc3)nc2c1	-3.6	5.3	0.1	41.3*
Clc1ccc(OCCSc2ncccn2)c(Br)c1	2.4	4.7	0.6	53.2*
O=C(N/N=C/c1ccccc1Br)c1cccc(S(=O)(=O)N2CCOCC2)c1	4.4	5.5	-1.9	20.4
COc1ccc(S(=O)(=O)N(C)C[C@H]2Oc3c(NC(=O)NC4CCCCC4)cccc3C(=O)N([C@H](C)CO)C[C@@H]2C)cc1	-1.9	-14.7	-1.3	0.9
O=C(/C=C/c1ccccc1)c1ccc(NC2=NCCCS2)cc1	-4.0	4.2	4.1	12.5
NC(=O)c1cnc(Cc2c[nH]c3ccccc23)c(I)c1	2.5	x	-1.0	2.4
COc1cccc(/C=N/N2C(=O)CSC2=S)c1O	27.4	-0.2	-18.6	-7.7
COc1ccc(-c2csc(Nc3ccccc3)n2)cc1	2.3	7.6	-1.5	35.5*
O=C(O)c1ccc(CSc2nnc(-c3ccccc3)n2-c2ccccc2)cc1	-0.1	-0.1	1.5	3.3
Fc1ccc(CNC(=S)NC2CCCCCC2)cc1	2.6	44.5*	1.6	1.8
Cc1cc2cc(CNC(=S)Nc3ccc(OC(F)(F)F)cc3)ccc2n1C	50.4	-3.6	3.8	57.5*
CCN(C(=O)CSc1nc2ccccc2c(=O)n1CCOC)C1CCS(=O)(=O)C1 (stereo not drawn)	1.6	-1.7	-0.3	-2.5
FC(F)(F)c1cc(-c2cccs2)nc(-n2cc(Br)cn2)n1	0.1	5.5	-1.6	45.2*
CC(=O)Nc1ccc2nc(SCC(=O)Nc3ccc(N4CCOCC4)c(Cl)c3)sc2c1	-0.5	-12.0	2.1	2.7
Cc1cccc(C)c1N(CC(=O)Nc1cccc(N(C)S(C)(=O)=O)c1)S(C)(=O)=O	-0.9	2.7	0.1	36.9*
CN(N=Cc1ccc([N+](=O)[O-])cc1)c1ccccn1	-2.3	x	0.4	47.7*
CC(=O)NN1C(=O)/C(=C\c2ccc(O)cc2)SC1=S	-28.2	8.9	0.7	4.9
Cc1c(CN2CCCC(C(=O)Nc3cccc(-n4cccn4)c3)C2)cnn1C (stereo not drawn)	-2.3	-5.6	-1.0	35.8*
O=C(OCC(=O)C12CC3CC(CC(C3)C1)C2)c1cnccn1	x	-1.8	0.3	-16.4
SMILES	MT1-MMP act inh	ATG4B inhibitor	MPTP inh	SKN-1 block
CCCOc1ccc(OCCSc2ncccn2)cc1	4.5	3.6	1.5	37.6*
COc1cc(/C=C(\C(=O)O)c2ccc(S(=O)(=O)N3CCCC3)s2)cc(OC)c1	0.6	-6.5	-3.4	8.0
CCC(=O)N1Cc2ccccc2-c2ccccc2C1=O	x	41.4*	x	x
COCCCNC(=O)c1cn(CC(C)C)c(=O)c2c1c1ccccc1n2C	2.4	-6.0	-1.1	50.4*
Cc1ccccc1CS(=O)(=O)CCC(=O)NCCCN1CCN(c2ccccc2F)CC1	-1.7	5.8	0.4	3.6
Cn1c(Cl)nc2ccccc21	2.0	3.5	-1.8	-18.0
C=CCNc1nc(Cl)ncc1F	-4.0	-1.5	1.0	10.8
CSc1ncccc1C(=O)OCC(=O)c1ccc(C)s1	-0.8	2.3	-1.0	2.5
Fc1ccc(OCc2nc3ccccc3s2)cc1	-4.3	-2.0	1.6	38.3*
